Assay results of several laboratories.
Each line is one published result; the experiments were not run side by side. ≈ marks a conversion by molar mass, not a printed value.
Organism: Staphylococcus aureus

Structure (SMILES)	test	system	setting	quantity	value
CN[C@H](CC(C)C)C(=O)N[C@H]1C(=O)N[C@@H](CC(N)=O)C(=O)N[C@H]2C(=O)N[C@H]3C(=O)N[C@H](C(=O)N[C@H](C(=O)O)c4cc(O)cc(O)c4-c4cc3ccc4O)[C@H](O)c3ccc(c(Cl)c3)Oc3cc2cc(c3O[C@@H]2O[C@H](CO)[C@@H](O)[C@H](O)[C@H]2O[C@H]2C[C@](C)(N)[C@H](O)[C@H](C)O2)Oc2ccc(cc2Cl)[C@H]1O	microbial killing	ATCC25904	–	MBC	1.95 µg/mL (≈ 1.35 µM)
O=c1c(O)c(-c2ccc(O)c(O)c2)oc2cc(O)cc(O)c12	microbial growth	ATCC29213	24 h	IC50	> 100000 nM
CC(O)CSc1nnc(Cn2cnc3c2c(=O)n(C)c(=O)n3C)n1-c1ccccc1 (stereo not drawn)	microbial growth, disc diffusion	–	25 µg/disc	inhibition zone	12.7 mm
CO/N=C(\C(=O)N[C@@H]1C(=O)N2C(C(=O)O)=C(CSC(=O)c3ccco3)CS[C@H]12)c1csc(N)n1	microbial killing	ATCC25923	18 h	MBC	2 µg/mL
C[C@H]1COc2c(N3CCN(C)CC3)c(F)cc3c(=O)c(C(=O)O)cn1c23	microbial killing	ATCC25904	–	MBC	0.09 µg/mL (≈ 0.249 µM)
CN[C@H](CC(C)C)C(=O)N[C@H]1C(=O)N[C@@H](CC(N)=O)C(=O)N[C@H]2C(=O)N[C@H]3C(=O)N[C@H](C(=O)N[C@H](C(=O)O)c4cc(O)cc(O)c4-c4cc3ccc4O)[C@H](O)c3ccc(c(Cl)c3)Oc3cc2cc(c3O[C@@H]2O[C@H](CO)[C@@H](O)[C@H](O)[C@H]2O[C@H]2C[C@](C)(N)[C@H](O)[C@H](C)O2)Oc2ccc(cc2Cl)[C@H]1O	microbial killing	ATCC25923	18 h	MBC	2 µg/mL (≈ 1.38 µM)
Cc1ccc(-c2nnc(SCC(C)O)n2-c2ccccc2)cc1 (stereo not drawn)	microbial growth, disc diffusion	–	25 µg/disc	inhibition zone	10 mm
CN(C)[C@@H]1C(O)=C(C(N)=O)C(=O)[C@@]2(O)C(O)=C3C(=O)c4c(O)cccc4[C@@](C)(O)[C@H]3C[C@@H]12	microbial growth, disc diffusion	–	100 µg/mL, 24 h	inhibition zone	25 mm
CN[C@H](CC(C)C)C(=O)N[C@H]1C(=O)N[C@@H](CC(N)=O)C(=O)N[C@H]2C(=O)N[C@H]3C(=O)N[C@H](C(=O)N[C@H](C(=O)O)c4cc(O)cc(O)c4-c4cc3ccc4O)[C@H](O)c3ccc(c(Cl)c3)Oc3cc2cc(c3O[C@@H]2O[C@H](CO)[C@@H](O)[C@H](O)[C@H]2O[C@H]2C[C@](C)(N)[C@H](O)[C@H](C)O2)Oc2ccc(cc2Cl)[C@H]1O	microbial growth	ATCC29213	24 h	IC50	2160 nM
O=C(O)c1cn(C2CC2)c2cc(N3CCNCC3)c(F)cc2c1=O	microbial growth, disc diffusion	–	100 µg/mL, 24 h	inhibition zone	0 mm
CC(O)CSc1nnc(COc2ccc(Cl)cc2Br)n1-c1ccccc1 (stereo not drawn)	microbial growth, disc diffusion	–	25 µg/disc	inhibition zone	19.3 mm
C=C/C=C(\C)CC[C@@H]1C[C@H](O)CC(=O)O1	microbial growth, broth dilution	ATCC6538P	–	MIC	256 µg/mL (≈ 1220 µM)
